Reference: ChEMBL document CHEMBL1121375, “Synthesis and structure-function studies of melanocyte stimulating hormone analogues modified in the 2 and 4(7) positions: comparison of activities on frog skin melanophores and melanoma adenylate cyclase” (1980)
Square brackets hold non-standard residues; d marks the D form. Peptide text beside a SMILES is read from it. Nle = CCCC[C@H](N)C(=O)O

What was measured:
[1] = system: Melanocortin receptor (Rana berlandieri); test: Relative potency using frog skin bioassay system
Mus musculus = species: Mus musculus; test: Relative potency using melanoma adenylate cyclase bioassay system from S-91 melanoma tumors grown in DBA/2J mice; assay type: functional
How it was run: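 Particulate membrane fraction from S-91 melanoma tumors; 100 μg membrane protein starts the reaction. Medium: 1 mM [α-³²P]ATP, 5 mM MgCl₂, 1 mM cAMP, 0.5 mM IBMX, 1 mM DTT, 20 mM creatine phosphate, 100 U/mL creatine phosphokinase, 10 μM GTP, 30 mM Tris-HCl pH 7.5. 10 min at 30 °C; [³²P]cAMP isolated and counted. Potency from half-maximal response relative to α-MSH.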

Potency [1] | Molecule | Potency (Mus musculus)
0.82 | CCCC[C@H](NC(=O)[C@H](CO)NC(=O)[C@H](Cc1ccccc1)NC(=O)[C@H](CO)NC(C)=O)C(=O)N[C@@H](CCC(=O)O)C(=O)N[C@@H](Cc1c[nH]cn1)C(=O)N[C@@H](Cc1ccccc1)C(=O)N[C@@H](CCCN=C(N)N)C(=O)N[C@@H](Cc1c[nH]c2ccccc12)C(=O)NCC(=O)N[C@@H](CCCCN)C(=O)N1CCC[C@H]1C(=O)N[C@H](C(N)=O)C(C)C | 0.9
5.2 | CCCC[C@H](NC(=O)[C@H](CCCCN)NC(=O)[C@H](Cc1ccc(O)cc1)NC(=O)[C@@H]1CCCN1C(=O)CNC(=O)[C@H](CCC(=O)O)NC(=O)[C@@H](N)CC(=O)O)C(=O)N[C@@H](CCC(=O)O)C(=O)N[C@@H](Cc1c[nH]cn1)C(=O)N[C@@H](Cc1ccccc1)C(=O)N[C@@H](CCCN=C(N)N)C(=O)N[C@@H](Cc1c[nH]c2ccccc12)C(=O)NCC(=O)N[C@@H](CO)C(=O)N1CCC[C@H]1C(=O)N1CCC[C@H]1C(=O)N[C@@H](CCCCN)C(=O)N[C@@H](CC(=O)O)C(=O)O (H-DEGPYK[Nle]EHFRWGSPPKD-OH) | 4.2
0.55 | H-DEGPYKMEHFRWGSPPKD-OH | 2.2
